Measurements published in PMC3819908 (Journal of molecular biology, 2011).
Where a name gives a salt, the structure may show the parent alone. One block for each compound: values may come before it.

Key:
[1] = Thermostability assay of detergent-solubilised receptors expressed in E. coli; assay type: physicochemical, turkey; details: for increase in thermostability (apparent Tm) relative to β1AR-m23: solubilised in NG
β1AR-m23 = β1AR-m23 (Meleagris gallopavo, UniProt P07700, A282L/C116L/F327A/F338M/M90V/R68S/Y227A); experiment: Saturation binding of ^3H-DHA to DDM-solubilised receptor; design: species or system turkey; details: read-out: KD for ^3H-DHA, E. coli membranes, solubilised in DDM, n = 4
β1AR-m23, sequence (P07700 34-424 R68S/M90V/C116L/Y227A/A282L/F327A/F338M): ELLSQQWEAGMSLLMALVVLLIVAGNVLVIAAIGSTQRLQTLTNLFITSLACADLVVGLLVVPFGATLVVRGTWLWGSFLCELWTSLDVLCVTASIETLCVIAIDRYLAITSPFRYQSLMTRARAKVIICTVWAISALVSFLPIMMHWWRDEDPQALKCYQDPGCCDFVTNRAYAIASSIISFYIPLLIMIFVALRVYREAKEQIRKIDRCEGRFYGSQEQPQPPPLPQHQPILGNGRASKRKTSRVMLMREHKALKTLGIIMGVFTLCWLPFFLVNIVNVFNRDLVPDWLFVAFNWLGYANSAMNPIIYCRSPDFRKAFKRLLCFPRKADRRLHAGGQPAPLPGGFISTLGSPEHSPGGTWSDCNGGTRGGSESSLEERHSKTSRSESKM
Procedure, shortened: (§1)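 Receptor expressed in E. coli XL1 by auto-induction (37°C 6 h, then 25°C overnight). French-press membranes were solubilised for 1 h on ice in 20 mM Tris pH 8, 0.4 M NaCl, 1% detergent. Binding ran in 20 mM Tris pH 8, 0.4 M NaCl, 0.1% DDM with 1.25-160 nM 3H-DHA. KD came from nonlinear regression; 2-4 experiments in duplicate.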

β1AR-JM3 [2] = target: T1, β1AR-JM3 (Meleagris gallopavo, UniProt P07700, A282L/C116L/D200E/D322K/F327A/F338M/I129V/M90V/R68S/Y227A/Y343L); experiment: as above; design: species or system turkey; details: read-out: KD for ^3H-DHA, E. coli membranes, solubilised in DDM, n = 4
T1 sequence (P07700 34-424 R68S/M90V/C116L/I129V/D200E/Y227A/A282L/D322K/F327A/F338M/Y343L): as the sequence (P07700 34-424 R68S/M90V/C116L/Y227A/A282L/F327A/F338M) above, with I96V, D167E, D289K, Y310L counted along it
Procedure, shortened: as §1

[3] = Thermostability assay of cysteine mutants expressed in HEK293T cells; assay type: physicochemical, turkey; details: Cys mutants, solubilised in NG
Procedure, shortened: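 Transiently transfected HEK293T cells were harvested after 48 h, held 1 h on ice in 75 mM Tris pH 8, 12.5 mM MgCl2, 2 mM EDTA, then detergent-solubilised at 4°C. Samples were diluted in 20 mM Tris pH 8, 0.4 M NaCl and heated 30 min at a range of temperatures without ligand. 3H-DHA (80 nM final) was added for 1 h at 4°C; gel-filtration separation gave apparent Tm.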

[4] = in dodecylmaltoside (DDM); cited from earlier work
β1AR-JM3 [5] = target: T1, β1AR-JM3; experiment: Competition binding, displacement of ^3H-DHA; design: species or system turkey; details: competition with ^3H-DHA

Compound: D322K: β1AR-m23 salt bridge mutant D322K
- increase in thermostability (apparent Tm) relative to β1AR-m23 [1]: 5 °C

Compound: wild-type receptor: residues 34-424 of the turkey β1AR
- decrease in stability on addition of Zn^2+ ([1]; 1 mM ZnCl2): up to 7 °C

- Kd (β1AR-m23): 5.5 ± 1.1 nM
- Kd (β1AR-JM3 [2]): 10.6 ± 1.6 nM
Compound: 1-[4,6-propyl-^3H]dihydroalprenolol [^3H-DHA]

Compound: M44C: single cysteine mutant of β1AR-m23
- destabilisation (decrease in thermostability) relative to β1AR-m23 [3]: 4 °C

Compound: β1AR-m23: residues 34-424 of turkey β1-adrenoceptor with R68S, M90V, Y227A, A282L, F327A, F338M and C116L
- increase of the apparent Tm relative to wild type [4]: 21 °C
- apparent Tm ([1]; 0.8% NG, identical conditions): 23.4 ± 0.8 °C

Compound: V103C: single cysteine mutant of β1AR-m23
- destabilisation (decrease in thermostability) relative to β1AR-m23 [3]: 7 °C

- fold weaker binding to β1AR-JM3 compared to wild-type β1AR (β1AR-JM3 [5]): 4960 fold
Compound: NC[C@H](O)c1ccc(O)c(O)c1 [noradrenaline, L-(-)-norepinephrine bitartrate salt monohydrate]

Compound: Y343L: most stabilising single mutation of β1AR-m23 from the leucine scan
- increase in thermostability (apparent Tm) relative to β1AR-m23 [1]: 5 °C
